According to ChEMBL document CHEMBL4811272, “A new sulfated triterpene glycoside from the sea cucumber Colochirus quadrangularis, and evaluation of its antifungal, antitumor and immunomodulatory activities” (Bioorg Med Chem, 2021):
Activity calls are given as the source filed them. The calls are words filed in the database; no cut-off is given here.

Assays:
[1] = test system: H22; experiment: Antitumor activity against mouse H22 cells implanted in KM mouse assessed as tumor growth inhibition at 50 mg/kg, IG administered everyday for 7 days relative to control; assay type: functional; settings: H22, po, 168 h, time 7 day, read-out: TGI
Summary of the method: (§1)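 S-180 or H22 cells, about 2.5 × 10⁶ per mouse, injected s.c. in the right axilla of wild-type KM mice. Randomized after 24 h and dosed intragastrically for 7 days; sacrificed 24 h after the last dose. TGI = (W_C − W_T)/W_C × 100% from average tumor weight. n = 8; one-way ANOVA vs vehicle.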

[2] = test system: Bel-7402; experiment: Antitumor activity against human Bel-7402 cells implanted in BALB/c-nu mouse assessed as tumor growth inhibition at 5 mg/kg, IG administered everyday for 7 days relative to control; assay type: functional; settings: Bel-7402, po, 168 h, time 7 day, read-out: TGI
[3] = test system: HCT-116; experiment: Cytotoxicity against human HCT-116 cells assessed as reduction in cell viability by sulforhodamine B assay; assay type: functional, cell-based
Summary of the method: (§2)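 Cells were kept in RPMI-1640 with 10% FBS, 2 mM L-glutamine, 50 μM β-mercaptoethanol and penicillin/streptomycin, at 37 °C in 5% CO2. SRB assay used 100, 10, 1, 0.1 and 0.01 μM, each in triplicate. Percent inhibition was calculated against solvent control OD. IC50 came from Logit curve fitting and is the mean of three independent experiments.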

[4] = biological target: Vascular endothelial growth factor receptor 2 (Mus musculus, UniProt P35918); experiment: Inhibition of VEGFR2 in mouse NIH/3T3 cells assessed as reduction of VEGF-stimulated phosphorylation; assay type: cell-based
Summary of the method: (§3)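 NIH/3T3 fibroblasts transfected to overexpress VEGFR-2 or PDGFR-β, starved 24 h, then given compound. Stimulation: VEGF 500 ng/mL for VEGFR-2 cells, PDGF-BB 150 ng/mL for PDGFR-β cells. Cells fixed in 4% paraformaldehyde and probed with PY-99 anti-phosphotyrosine, secondary IgG and HRP-avidin. OD 405 nm read after ABTS; IC50 from three independent experiments.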

[5] = test system: Bel-7402; experiment: Antitumor activity against human Bel-7402 cells implanted in BALB/c-nu mouse assessed as T/C ratio at 50 mg/kg, IG administered everyday for 7 days relative to control; assay type: functional; settings: time 7 day
[6] = test system: Cryptococcus neoformans; experiment: Antifungal activity against Cryptococcus neoformans ATCC 32609 by microplate reader assay; assay type: functional; settings: ATTCC32609
Summary of the method: (§4)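 Broth microdilution read by optical density at 630 nm. MIC80 is the first well with about 80% less growth than the drug-free well. Each concentration was run in three replicate wells, and values are means of three independent experiments.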

[7] = test system: Mus musculus; experiment: Immunomodulatory activity in cyclophosphamide-immunosuppressed KM mouse assessed as increase in carbon particle clearance index in at 50 to 500 mg/kg, IG once daily measured after 14 days; assay type: functional, organism-based; settings: dose 50-500 mg/kg, time 14.0 day
Summary of the method: (§5)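 KM mice dosed intragastrically once daily for 14 days at 5, 50 or 500 mg/kg; vehicle 0.5% CMC-Na. CTX 50 mg/kg i.p. on days 7, 9 and 11. 1 h after the last dose, 25% Indian ink given i.v. at 0.1 mL/10 g. Blood (20 µL) taken at 2 and 10 min, lysed in 2 mL water, OD 680 nm read. K and α calculated with body, liver and spleen weights. n = 8.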

[8] = test system: Candida albicans; experiment: Antifungal activity against Candida albicans ATCC 76615 by microplate reader assay; assay type: functional; settings: ATTCC76615; summary of the method: as §4
[9] = test system: HCT-116; experiment: Induction of apoptosis in human HCT-116 cells assessed as apoptosis associated morphological changes measured upto 2 times of IC50 concentration for 24 hrs by Hoechst staining method; assay type: functional, cell-based
Summary of the method: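 HCT-116 cells treated with vehicle or three compound concentrations, then stained with Hoechst 33258. Nuclei examined by inverted fluorescence microscopy at ×400 in five random fields. Apoptotic cells expressed as % of cells counted. n = 3; ANOVA vs vehicle.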

[10] = test system: Mus musculus; experiment: Immunomodulatory activity in cyclophosphamide-immunosuppressed KM mouse assessed as improved in phagocytosis function in at 50 to 500 mg/kg, IG once daily measured after 14 days; assay type: functional, organism-based; settings: dose 50-500 mg/kg, time 14.0 day; summary of the method: as §5
[11] = test system: HCT-116; experiment: Induction of apoptosis in human HCT-116 cells assessed as increase in late apoptotic cells measured upto 2 times of IC50 concentration by annexin V staining based flow cytometry analysis; assay type: functional, cell-based
Summary of the method: (§6)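 HCT-116 cells treated with vehicle or three compound concentrations, collected, and stained with Annexin V-FITC and propidium iodide in the dark at 4 °C. Flow cytometry quadrants: Q4 live, Q3 early apoptotic, Q2 late apoptotic, Q1 necrotic. n = 3; ANOVA vs vehicle.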

[12] = test system: Bel-7402; experiment: Antitumor activity against human Bel-7402 cells implanted in BALB/c-nu mouse assessed as T/C ratio at 100 mg/kg, IG administered everyday for 7 days relative to control; assay type: functional; settings: time 7 day
[13] = Inhibition of angiogenesis in human HMEC-1 cells assessed as tube formation by matrigel-based assay; assay type: functional, cell-based
Summary of the method: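 HMEC-1 cells seeded onto solidified Matrigel and exposed to compound, then cultured. Total tube length measured and used to calculate IC50. Three independent experiments.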

[14] = test system: MKN-28; experiment: Cytotoxicity against human MKN-28 cells assessed as reduction in cell viability by sulforhodamine B assay; assay type: functional, cell-based; summary of the method: as §2
[15] = test system: SPC-A4; experiment: Cytotoxicity against human SPC-A4 cells assessed as reduction in cell viability by sulforhodamine B assay; assay type: functional, cell-based; summary of the method: as §2
[16] = test system: H22; experiment: Antitumor activity against mouse H22 cells implanted in KM mouse assessed as tumor growth inhibition at 5 mg/kg, IG administered everyday for 7 days relative to control; assay type: functional; settings: H22, po, 168 h, time 7 day, read-out: TGI; summary of the method: as §1
[17] = test system: Pyricularia oryzae; experiment: Antifungal activity against Pyricularia oryzae P-2B by measuring minimum morphological deformation concentration; assay type: functional; settings: read-out: MEC
[18] = test system: HCT-116; experiment: Induction of apoptosis in human HCT-116 cells assessed as increase in early apoptotic cells measured upto 2 times of IC50 concentration by annexin V staining based flow cytometry analysis; assay type: functional, cell-based; summary of the method: as §6
[19] = test system: Bel-7402; experiment: Antitumor activity against human Bel-7402 cells implanted in BALB/c-nu mouse assessed as tumor growth inhibition at 500 mg/kg, IG administered everyday for 7 days relative to control; assay type: functional; settings: Bel-7402, po, 168 h, time 7 day, read-out: TGI
[20] = test system: CCRF S-180; experiment: Antitumor activity against mouse S-180 cells implanted in KM mouse assessed as tumor growth inhibition at 50 mg/kg, IG administered everyday for 7 days relative to control; assay type: functional; settings: CCRF S-180, po, 168 h, time 7 day, read-out: TGI; summary of the method: as §1
[21] = test system: HCT-116; experiment: Induction of apoptosis in human HCT-116 cells assessed as increase in necrotic cells measured upto 2 times of IC50 concentration by annexin V staining based flow cytometry analysis; assay type: functional, cell-based; summary of the method: as §6
[22] = test system: MCF7; experiment: Cytotoxicity against human MCF7 cells assessed as reduction in cell viability by sulforhodamine B assay; assay type: functional, cell-based; summary of the method: as §2
[23] = test system: Bel-7402; experiment: Antitumor activity against human Bel-7402 cells implanted in BALB/c-nu mouse assessed as tumor growth inhibition at 50 mg/kg, IG administered everyday for 7 days relative to control; assay type: functional; settings: Bel-7402, po, 168 h, time 7 day, read-out: TGI
[24] = biological target: Platelet-derived growth factor receptor beta (Mus musculus, UniProt P05622); experiment: Inhibition of PDGFRbeta in mouse NIH/3T3 cells assessed as reduction of PDGF-BB-stimulated phosphorylation; assay type: cell-based; summary of the method: as §3
[25] = test system: HMEC-1; experiment: Antimigratory activity against human HMEC-1 cells assessed as inhibition of cell migration by transwell assay; assay type: functional, cell-based
Summary of the method: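 HMEC-1 endothelial cells seeded and exposed to compound. Proliferation read by SRB and migration by Transwell. IC50 calculated from three independent experiments.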

Vascular endothelial growth factor receptor 2, sequence (P35918 whole entry): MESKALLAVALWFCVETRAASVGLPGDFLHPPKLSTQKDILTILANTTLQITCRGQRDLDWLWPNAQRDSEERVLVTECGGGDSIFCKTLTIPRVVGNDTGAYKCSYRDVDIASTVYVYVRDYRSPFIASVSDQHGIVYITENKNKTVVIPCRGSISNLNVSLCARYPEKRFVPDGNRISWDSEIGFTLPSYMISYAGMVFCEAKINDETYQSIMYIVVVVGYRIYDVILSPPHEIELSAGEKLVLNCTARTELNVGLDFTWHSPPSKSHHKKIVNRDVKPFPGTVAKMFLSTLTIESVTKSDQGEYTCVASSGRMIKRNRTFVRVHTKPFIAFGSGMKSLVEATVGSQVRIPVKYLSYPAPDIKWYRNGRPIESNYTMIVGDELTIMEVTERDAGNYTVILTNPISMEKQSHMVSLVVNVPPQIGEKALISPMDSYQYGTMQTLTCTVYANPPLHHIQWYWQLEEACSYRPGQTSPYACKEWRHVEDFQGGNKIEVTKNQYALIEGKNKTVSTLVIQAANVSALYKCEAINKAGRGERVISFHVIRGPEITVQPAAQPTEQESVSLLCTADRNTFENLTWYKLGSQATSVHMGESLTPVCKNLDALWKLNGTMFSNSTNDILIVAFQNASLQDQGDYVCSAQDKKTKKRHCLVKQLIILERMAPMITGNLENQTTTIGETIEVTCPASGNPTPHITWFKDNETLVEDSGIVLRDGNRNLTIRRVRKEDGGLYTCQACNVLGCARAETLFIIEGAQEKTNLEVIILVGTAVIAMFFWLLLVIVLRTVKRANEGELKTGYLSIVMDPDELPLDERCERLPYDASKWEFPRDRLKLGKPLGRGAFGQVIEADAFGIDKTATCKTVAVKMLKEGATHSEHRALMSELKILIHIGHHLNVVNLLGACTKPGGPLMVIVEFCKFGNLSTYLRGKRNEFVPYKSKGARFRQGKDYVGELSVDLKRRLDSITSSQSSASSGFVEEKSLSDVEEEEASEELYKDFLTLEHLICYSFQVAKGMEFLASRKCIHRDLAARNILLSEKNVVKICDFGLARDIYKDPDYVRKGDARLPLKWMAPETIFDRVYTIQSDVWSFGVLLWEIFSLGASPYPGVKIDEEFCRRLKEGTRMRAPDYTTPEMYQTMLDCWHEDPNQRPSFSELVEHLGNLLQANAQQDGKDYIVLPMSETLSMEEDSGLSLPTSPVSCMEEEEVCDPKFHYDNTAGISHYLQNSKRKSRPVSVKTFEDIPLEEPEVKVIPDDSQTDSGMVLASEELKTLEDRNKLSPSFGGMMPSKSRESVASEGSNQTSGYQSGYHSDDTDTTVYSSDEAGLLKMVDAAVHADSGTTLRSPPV
Platelet-derived growth factor receptor beta, sequence (P05622 whole entry): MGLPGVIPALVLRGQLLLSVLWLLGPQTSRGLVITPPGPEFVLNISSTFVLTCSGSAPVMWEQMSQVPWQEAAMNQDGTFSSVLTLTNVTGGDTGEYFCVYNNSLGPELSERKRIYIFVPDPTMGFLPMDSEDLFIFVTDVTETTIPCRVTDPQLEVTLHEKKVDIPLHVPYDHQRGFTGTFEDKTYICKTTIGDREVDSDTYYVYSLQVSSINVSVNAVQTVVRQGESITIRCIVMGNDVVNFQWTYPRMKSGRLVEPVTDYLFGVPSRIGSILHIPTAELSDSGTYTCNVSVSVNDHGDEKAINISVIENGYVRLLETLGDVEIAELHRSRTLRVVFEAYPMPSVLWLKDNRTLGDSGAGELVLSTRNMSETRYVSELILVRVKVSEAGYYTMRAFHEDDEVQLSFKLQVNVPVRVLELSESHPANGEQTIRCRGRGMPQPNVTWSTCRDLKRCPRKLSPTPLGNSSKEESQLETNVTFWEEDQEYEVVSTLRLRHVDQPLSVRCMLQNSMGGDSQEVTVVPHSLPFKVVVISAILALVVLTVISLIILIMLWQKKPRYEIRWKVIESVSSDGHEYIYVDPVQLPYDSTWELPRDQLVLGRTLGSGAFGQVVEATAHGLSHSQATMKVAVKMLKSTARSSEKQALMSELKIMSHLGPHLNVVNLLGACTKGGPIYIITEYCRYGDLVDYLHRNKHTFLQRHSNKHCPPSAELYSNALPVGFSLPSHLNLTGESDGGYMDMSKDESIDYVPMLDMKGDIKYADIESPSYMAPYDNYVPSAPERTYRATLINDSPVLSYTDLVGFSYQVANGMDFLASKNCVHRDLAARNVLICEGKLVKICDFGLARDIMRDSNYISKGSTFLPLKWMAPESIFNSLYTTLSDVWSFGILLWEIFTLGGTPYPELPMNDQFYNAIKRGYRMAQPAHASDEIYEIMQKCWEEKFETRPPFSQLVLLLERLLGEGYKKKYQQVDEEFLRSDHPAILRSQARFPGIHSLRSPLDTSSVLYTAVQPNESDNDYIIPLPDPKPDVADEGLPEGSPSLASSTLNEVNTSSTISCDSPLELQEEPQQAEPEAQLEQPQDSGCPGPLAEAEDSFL

C=C(C)CCC[C@]1(C)OC(=O)[C@]23CC[C@@H]4C(=CCC5C(C)(C)[C@@H](O[C@@H]6OC[C@@H](OS(=O)(=O)[O-])[C@H](O)[C@H]6O[C@@H]6O[C@H](C)[C@@H](O[C@@H]7OC[C@@H](O)[C@H](O[C@@H]8O[C@H](CO)[C@@H](O)[C@H](OC)[C@H]8O)[C@H]7O)[C@H](O)[C@H]6O)CC[C@@]54C)[C@]2(C)C[C@H](OC(C)=O)[C@@H]31.[Na+] (stereo not given in full)
inhibition in vivo at 50 mg/kg [1]: 43.3%
inhibition in vivo at 5 mg/kg [2]: 50.1%
IC50 [3]: 1360 nM
IC50 [4]: 2200 nM
T/C [5]: 42.2%
MIC80 [6]: 16 µg/mL
Activity [7]: Active
MIC80 [8]: 4 µg/mL
Activity [9]: Active
Activity [10]: Active
Activity [11]: Active
T/C [12]: 20%
IC50 [13]: 60 nM
IC50 [14]: 1830 nM
IC50 [15]: 1500 nM
inhibition in vivo at 5 mg/kg [16]: 40.1%
minimal effective concentration [17]: ≤ 16 µg/mL
Activity [18]: Active
inhibition in vivo at 500 mg/kg [19]: 58.6%
inhibition in vivo at 50 mg/kg [20]: 55.5%
Activity [21]: Active
IC50 [22]: 2030 nM
inhibition in vivo at 50 mg/kg [23]: 58.2%
IC50 [24]: 4800 nM
IC50 [25]: 50 nM
